Screens from PubChem BioAssay.
Only some compounds are listed: those with a hit (about 2.4% of all), similar ones and a draw of the others.
Scp-1 inhibitor: Scp-1 (human) phosphatase inhibition | Q9GZU7 | Recombinant Scp1, phosphopeptide, malachite green phosphate absorbance | inhibition, % at 20 µM | actives 0.88% (n = 340,000) | AID 493091;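 active = inhibition above about 50% at 20 µM, limit read from the data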;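 also: plate controls were DMSO wells with enzyme for no effect and wells lacking enzyme for full effect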
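System: truncated SCP-1 phosphatase (76-261aa); medium: Tris acetate buffer pH 5.5 with MgCl2 and Tween-20; incubation: 45 min room-temperature reaction, 5 min colour, 30 min stabiliser; compound: single 20 µM dose, 1% DMSO; reagent: Phosphorylated 17-residue peptide substrate; read-out: % inhibition at 20 µM; technique: colorimetric free-phosphate detection, absorbance 630 nm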
STEP inh: blocks human striatal-enriched tyrosine phosphatase; actives 0.25% (n = 360,000); P54829; inhibition, % at 20 µM; recombinant STEP, OMFP fluorogenic substrate, fluorescence; AID 588621;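 active = inhibition at 20 µM, scaled per plate between control wells, above about 37%, limit read from the data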;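 also: 0% = DMSO with enzyme and substrate and 100% = substrate only without enzyme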
Target sequence (P54829 whole entry, looked up): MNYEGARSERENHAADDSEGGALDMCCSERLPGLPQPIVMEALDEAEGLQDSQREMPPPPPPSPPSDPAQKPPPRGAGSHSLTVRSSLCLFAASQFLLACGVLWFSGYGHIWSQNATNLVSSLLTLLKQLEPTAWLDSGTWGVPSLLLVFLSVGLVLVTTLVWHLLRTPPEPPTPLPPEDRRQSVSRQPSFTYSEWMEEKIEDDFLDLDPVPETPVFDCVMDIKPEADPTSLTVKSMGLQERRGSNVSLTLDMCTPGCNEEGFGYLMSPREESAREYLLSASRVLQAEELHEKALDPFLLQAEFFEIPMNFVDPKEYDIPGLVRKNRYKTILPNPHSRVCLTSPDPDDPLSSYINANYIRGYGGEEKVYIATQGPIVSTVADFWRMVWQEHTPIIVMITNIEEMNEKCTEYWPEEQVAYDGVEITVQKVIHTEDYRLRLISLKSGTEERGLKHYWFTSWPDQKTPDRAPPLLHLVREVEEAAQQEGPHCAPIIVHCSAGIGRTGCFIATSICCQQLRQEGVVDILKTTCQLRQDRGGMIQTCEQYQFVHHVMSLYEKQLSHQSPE
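Assay system: isolated STEP enzyme / Timing: 20 min at room temperature, dark / Doses: 20 µM, 1% DMSO / Technique: fluorescence intensity, excitation 480 nm, emission 540 nm / Reagent: fluorogenic phosphatase substrate OMFP at 25 µM final / Measure: percent inhibition scaled to no-enzyme and uninhibited-enzyme controls, plate-pattern corrected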
NadD inh: NadD (S. aureus) enzyme inhibition | AID 602399 | inhibition, % at 20 µM | actives 0.78% (n = 360,000) | purified NadD enzyme, colorimetric absorbance read-out; in the data active = inhibition above about 26%
LMPTP block: blocks human LMPTP phosphatase | P24666 | recombinant LMPTP-A, OMFP fluorogenic substrate, fluorescence intensity | inhibition, % at 20 µM | actives 0.22% (n = 360,000);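 active = compounds that cut the enzyme signal by at least half of the control window in the single-dose screen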;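 also: plate controls were DMSO wells with enzyme plus substrate for no effect and substrate without enzyme for full effect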
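Test system – LMPTP-A phosphatase enzyme · Quantity – 0.625 nM LMPTP-A final · Reagent – OMFP substrate, 400 µM final · Dosing – one test concentration per compound, 20 µM, with 3% DMSO overall · Timing – 50 min enzyme reaction at room temperature, protected from light · Detection – fluorescence intensity · Controls – substrate-only low control, DMSO enzyme-plus-substrate high control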
DNMT1 inh: inhibitors of human DNMT1; AID 588458; inhibition (reported as % activation of signal), % at 10 µM; DNMT1 molecular beacon, Hinp1I cleavage, fluorescence; actives 0.83% (n = 360,000); P26358; in the data active = inhibition above about 50%
SUMO1 PPI mod: modulators of human SUMO1-mediated protein-protein interactions | inhibition, % at 20 µM | SUMO1 binding to a labelled peptide, TR-FRET, 1 h | AID 602429 | actives 0.33% (n = 360,000); in the data active = inhibition above about 37%
Target sequence (P63165 whole entry, looked up): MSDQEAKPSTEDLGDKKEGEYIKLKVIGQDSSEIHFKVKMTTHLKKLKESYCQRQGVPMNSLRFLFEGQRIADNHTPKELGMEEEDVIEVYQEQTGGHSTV
Scp1 confirm: confirmation of human Scp-1 phosphatase inhibitors | recombinant SCP-1 catalytic domain, phosphate release, malachite green absorbance | inhibition, % at 20 µM | shares compounds with Scp-1 inhibitor | actives 61% (n = 2,500);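 also: plate controls were DMSO with enzyme for no effect and buffer wells lacking enzyme for full effect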
Scp-1 MG ctr: interferes with malachite green readout, flagging false Scp-1 hits | Colorimetric interference counterscreen, malachite green absorbance 630 nm | shares compounds with Scp-1 inhibitor | 2,500 tested, under 10 active | apparent inhibition (interference), % at 20 µM | AID 540313;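 also: compounds added after enzyme reaction finished so only phosphate colour detection is probed; plate controls were DMSO wells with completed Scp-1 reaction for no effect and substrate wells lacking enzyme for full effect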
Scp-1 Tm shift: Scp-1 (human) binding by thermal shift. Recombinant SCP1, Sypro Orange thermal shift Tm. thermal shift relative to vanadate control, % at 40 µM. actives 25% (n = 1,500). shares compounds with Scp-1 inhibitor;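 active = substances whose mean melting-temperature shift, as a percentage of the reference inhibitor's shift, reaches about 5.3%, limit read from the data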;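 also: 0% = Tm of DMSO wells and 100% = Tm with sodium orthovanadate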
Starred values were filed as active, the others as inactive; . = not tested or not shown.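 The calls were made as follows, unless noted: active = inhibition of at least 30% at 20 µM; inactive = the rest.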

SMILES	Scp-1 inhibitor	STEP inh	NadD inh	LMPTP block	DNMT1 inh	SUMO1 PPI mod	Scp1 confirm	Scp-1 MG ctr	others
CCCCN(CCCC)S(=O)(=O)c1ccc(NC(=O)Cc2cccs2)cc1	53.6*	1.6	14.4	5.3	24.9	-2.0	57.9*	-17.2	Scp-1 Tm shift=7.6*
COc1ccc(CN2CCCC2C(=O)Nc2ccc(OC)c(OC)c2)cc1OC (stereo not given)	4.2	0.3	-0.7	-1.2	5.8	0.9	.	.
CN(C)S(=O)(=O)c1ccc(NC(=O)Cc2ccc(S(=O)(=O)N3CCOCC3)s2)cc1	54.8*	3.6	0.6	2.7	16.7	-2.6	57.6*	-11.7	Scp-1 Tm shift=4.8
CC(=O)OCC1=C(C(=O)OC(C)(C)C)N2C(=O)[C@@H](NC(=O)Cc3ccccc3)[C@H]2SC1	91.2*	3.4	19.4	-1.0	8.1	2.8	70.0*	-19.5	Scp-1 Tm shift=8.8*
C#CCOCCOCCOCCNc1nc(N2CCN(C(=O)CCCCCCCCCCNC(=O)[C@H](CCCCN)n3cc(CCO)nn3)CC2)nc(N2CCN(C(=O)CCCCCCCCCCNC(=O)[C@@H]([C@H](C)O)n3cc(C)nn3)CC2)n1	5.0	-3.8	15.9	-5.3	-102.1	-52.2	.	.
CCOc1cc(S(=O)(=O)Nc2cc(C)cc(C)c2)ccc1Cl	66.3*	1.7	-7.5	3.0	-13.8	0.7	-21.9	-16.1
COc1ccccc1-c1noc(CCC(=O)NC2CCCC2)n1	-4.6	4.7	-2.1	-0.3	-2.1	-0.6	.	.
O=C(OCc1nc2ccsc2c(=O)[nH]1)c1ccco1	1.4	-4.8	-4.7	-0.1	2.4	3.1	.	.
CCN(CC)CCNC(=O)c1ccc(NC(=O)C2CCN(c3ncnc4sc(C)c(C)c34)CC2)cc1	112.1*	-1.2	1.4	1.4	-2.8	-6.6	-13.6	-7.6
C=Cc1cnc([N+](=O)[O-])n1C	.	2.7	-1.1	-0.1	-11.2	-9.0	.	.
CN1CCN(S(=O)(=O)c2cccc(C(=O)Oc3ccc(C(C)(C)C)cc3)c2)CC1	-0.4	-0.4	-12.8	-3.6	0.7	-0.2	.	.
CCNc1nc(NCC)n2c(SCC(=O)Nc3cccc(Cl)c3)nnc2n1	53.8*	2.2	-1.5	0.0	18.4	12.8	50.1*	-14.0	Scp-1 Tm shift=-11.9
CC1(C)CC1C(=O)Nc1ccc([N+](=O)[O-])cc1Br (stereo not given)	-4.9	-1.0	-6.6	-0.9	-0.1	-21.9	.	.
COCCN1CCN(C(=O)C2CCC(=O)N(CCc3cccc(F)c3)C2)CC1 (stereo not given)	-4.8	-1.7	2.8	-1.3	-0.3	5.6	.	.
COc1ccccc1CNS(=O)(=O)c1ccc(Cl)s1	-4.8	-0.9	-4.3	-0.5	1.8	-3.5	.	.
CN1C(=O)N(C)C(c2cccc([N+](=O)[O-])c2)C2=C1CCCC2=O (stereo not given)	-1.2	-1.7	3.6	-0.8	0.2	-15.1	.	.
CC[C@H](C)NC(=O)c1ccc(Cn2c(=S)[nH]c3c([nH]c4ccc(OC)cc43)c2=O)cc1	57.0*	2.5	14.8	-0.5	43.6	11.1	43.1*	-4.3	Scp-1 Tm shift=-17.0
CCNc1ccc(C(=O)OCC(=O)N(Cc2ccccc2)C(C)(C)C)cc1[N+](=O)[O-]	-17.0	1.0	-0.2	5.9	-6.3	-20.2	.	.
Cc1ccc(C)c(N2CCN(C(=O)c3ccc(CSc4nc5ccncc5[nH]4)cc3)CC2)c1	56.2*	-0.2	8.4	27.9	-3.6	-1.8	-15.7	-4.0
COc1cc(/C=C2\C(=N)N3N=C(S(C)(=O)=O)SC3=NC2=O)ccc1OCCOc1ccccc1C	51.0*	4.3	18.9	5.6	-8.1	13.4	57.4*	-1.9	Scp-1 Tm shift=12.4*
COc1ccccc1NC(=O)COC(=O)C1=NN(c2ccccc2)C(=O)CC1	4.6	-1.5	-0.1	0.1	3.6	3.3	.	.
O=C(CSc1ncccc1-c1nc2ccccc2[nH]1)NCc1ccco1	55.5*	-0.7	13.6	5.9	7.8	21.1	66.4*	-3.2	Scp-1 Tm shift=6.5*
CCCCn1c(N)c(N(CCOC)C(=O)c2cc(-c3ccco3)nc3ccccc23)c(=O)[nH]c1=O	58.2*	4.3	1.6	9.3	42.8	7.1	67.0*	-2.4	Scp-1 Tm shift=1.8
Oc1cccc(/C=N/Nc2ncnc3c2ncn3Cc2ccccc2)c1	6.5	0.8	2.3	0.1	-5.2	-6.2	.	.
N#Cc1c(SCC(=O)Nc2cccc(C(F)(F)F)c2)sc2c(O)cc(=O)[nH]c12	53.9*	4.9	12.7	13.3	7.0	12.9	34.2*	-13.4	Scp-1 Tm shift=8.1*
SMILES	Scp-1 inhibitor	STEP inh	NadD inh	LMPTP block	DNMT1 inh	SUMO1 PPI mod	Scp1 confirm	Scp-1 MG ctr	others
C=CCNC(=O)c1ccc(C2SCC(=O)N2Cc2ccco2)cc1 (stereo not given)	68.8*	1.1	4.0	2.7	0.1	-0.6	52.8*	-20.3	Scp-1 Tm shift=-2.9
Cn1c(=O)c2ncn(CC(=O)N/N=C/c3ccco3)c2n(C)c1=O	2.7	-2.6	1.8	0.3	1.6	-4.9	.	.
COc1cc(/C=N\NC(=O)c2ccc(-c3ccccc3)cc2)ccc1OCC(N)=O	4.8	36.5	-3.9	1.2	16.4	-0.2	.	.
C[n+]1cccc(C(=O)NNC(=O)C23CC4CC(CC(C4)C2)C3)c1	101.7*	-0.9	22.1	-0.5	-3.6	0.9	12.7	-15.0
O=c1c2ccccc2nnn1-c1ccc(Br)cc1	-7.0	1.4	0.4	6.7	3.9	-4.9	.	.
Cc1c(C(=O)O)sc2nc(/C=C/c3cccc(O)c3)[nH]c(=O)c12	-9.0	-2.0	-1.8	-0.7	-1.1	-6.3	.	.
Cc1cc(=O)[nH]c2ccccc12	-9.7	1.1	-4.3	-0.6	0.9	-2.0	.	.
Cc1ccc(S(=O)(=O)N2CCCC2C(=O)OCc2ccco2)cc1 (stereo not given)	77.0*	2.3	13.9	-0.3	27.5	11.2	69.2*	-8.4	Scp-1 Tm shift=2.1
CCOC(=O)c1ccc2c(c1)N(CC)C(=O)c1ccccc1S2	83.1*	-0.3	10.7	0.8	2.1	6.0	12.7	-9.3
CCn1c(CN2CCN(c3ccc(OC)cc3)CC2)nc2cc(S(=O)(=O)N(C)C)ccc21	-7.1	0.8	1.5	1.6	-0.8	6.9	.	.
Cc1ccccc1NC(=O)CSCc1nc(N)nc(Nc2ccccc2C)n1	1.2	-0.6	-0.1	0.2	2.1	0.6	.	.
